From PubChem
CHO-K1 Ca ag – counter-screen for M1 agonists: effect in parental CHO-K1 cells; Fluo-8 calcium fluorescence; scaled to maximal ATP response, vehicle zero; activation, % at 3 µM; 360,000 compounds, 0.48% hits; in the data active = activation above about 15%;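 note: untransfected CHO-K1 host cells lacking M1 receptor as counterscreen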
CHO parental Ca – signal in parental CHO cells, OX1R antagonist counter-screen; parental CHO-K1, ATP-induced calcium, Fluo-8 fluorescence; inhibition, % at 5.6 µM; 330,000 compounds, 0.63% hits;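 active = inhibition above that plate's mean sample inhibition plus 3 SD, cut at about 26% in these data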
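Measured by: calcium-sensitive Fluo-8 fluorescence / Test system: CHO parental line / Controls: ATP-challenged DMSO wells low, unchallenged DMSO wells high / Measure: % inhibition / Compound: single nominal dose of 5.6 µM per compound / Replicates: single well per compound, no replicates / Reagent: ATP as calcium-mobilizing challenge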
OX1R antag-1 – blocks the human orexin 1 receptor; O43613; OX1R-expressing cells, FRET antagonist read-out; inhibition, % at 6.6 µM; 330,000 compounds, 1.8% hits; AID 485270; in the data active = inhibition mostly above about 38%, no sharp cut-off; inactive = mostly below about 40%
Target sequence (O43613 whole entry, looked up): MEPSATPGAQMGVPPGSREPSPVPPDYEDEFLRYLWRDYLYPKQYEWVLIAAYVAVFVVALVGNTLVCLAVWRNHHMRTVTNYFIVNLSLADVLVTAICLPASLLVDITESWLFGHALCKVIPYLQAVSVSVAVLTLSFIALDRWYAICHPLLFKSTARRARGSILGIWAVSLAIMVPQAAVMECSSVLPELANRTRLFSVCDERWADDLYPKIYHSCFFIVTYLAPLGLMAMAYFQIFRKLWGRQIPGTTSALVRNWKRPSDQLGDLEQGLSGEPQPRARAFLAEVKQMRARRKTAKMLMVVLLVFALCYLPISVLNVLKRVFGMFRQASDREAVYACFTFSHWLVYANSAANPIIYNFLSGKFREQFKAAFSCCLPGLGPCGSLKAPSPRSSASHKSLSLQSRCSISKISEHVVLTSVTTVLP
CHO-K1 Ca antag – M1 antagonist counterscreen hit in parental CHO-K1 cells; 360,000 compounds, 0.6% hits; ATP-induced calcium, Fluo-8 fluorescence; inhibition, % at 3 µM;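 active = inhibition above a per-plate cutoff, the plate's mean sample inhibition plus 3 SD, cut at about 24% in these data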
OX1R antag-2 – human HCRTR1 antagonism; CHO/OX1R cells, Fluo-8 calcium fluorescence, orexin A; inhibition, % at 5 µM; 330,000 compounds, 0.43% hits; AID 434989;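 active = inhibition above its plate's threshold, mean inhibition of all tested compounds on the plate plus 3 SD, cut at about 37% in these data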
CHO-K1 Ca PAM – counter-screen for M1 PAMs: effect in parental CHO-K1 cells; 360,000 compounds, 0.02% hits; ATP EC20, Fluo-8 calcium fluorescence; 0% at ATP EC20, 100% at ATP max; activation, % at 3 µM;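 active = activation above the run cutoff, the mean activation of all test compounds plus 3 SD, cut at about 40% in these data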;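 note: peak over basal fluorescence ratio in a 140 s read after ATP addition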
Each line names hits and unclear results; the compound was inactive in the other large screens. This is a sample that favours compounds with a hit; in the whole collection about 2.9% have one here.

O=C(Cn1nc(C(=O)O)c2ccccc2c1=O)Nc1cc(Cl)cc(Cl)c1	OX1R antag-1 41
CC(C)(C)c1cc(-c2ccccc2)n[nH]1	none
CC(C)Nc1nc(NC(C)C)nc(N(C)N)n1	CHO parental Ca 100
CCOc1cc(/C=N/Nc2nnc(C)n2N)ccc1OC(C)=O	none (no result: CHO parental Ca, OX1R antag-1, OX1R antag-2)
O=C(CN1CCN(Cc2ccccc2Cl)CC1)N/N=C/C=C\c1ccccc1[N+](=O)[O-]	none
O=C(c1[nH]c(C(F)(F)F)nc1-c1ccccc1)N1CCN(C/C=C/c2ccccc2)CC1	none (no result: CHO parental Ca, OX1R antag-1, OX1R antag-2)
COc1ccc(CCNC(=O)CSc2nnc3ccc(-c4ccccn4)nn23)cc1	none
CC1CCN(CCCNc2cc(NCCO)c([N+](=O)[O-])c3nonc23)CC1	OX1R antag-1 38
Cc1c(C(=O)O)cccc1-c1ccc(/C=C2\SC(=O)NC2=O)o1	OX1R antag-1 56
Cc1cc(C)c(S(=O)(=O)NCc2csc(C)n2)c(C)c1	none (no result: CHO parental Ca, OX1R antag-1, OX1R antag-2)
Cc1nc2c3ccccc3nc(NNC(=O)CCC(=O)NCCC(C)C)n2n1	none
COc1cccc(NC(=O)CN(C)C(=O)c2cn(-c3ccccc3)nc2-c2cccs2)c1	OX1R antag-1 51
O=C(CCN=C1NS(=O)(=O)c2ccccc21)Nc1ccc(F)cc1Cl	none
O=C(CN1CCCCCC1)N1c2ccccc2Sc2ccccc21	CHO-K1 Ca ag 16.2
Cn1cncc1C#Cc1ccc2c(=O)c3ccccc3oc2c1	none
O=C(Nc1ccccc1N1CCN(C(=O)c2ccccc2)CC1)c1ccc(Cl)cc1	none
CC(C(=O)Nc1cccnc1)c1ccc([N+](=O)[O-])cc1 (centres undefined)	none
CC1=NN(c2ccccc2)C(=O)/C1=C\c1ccc(Oc2ccc([N+](=O)[O-])cc2[N+](=O)[O-])cc1	OX1R antag-1 50
CN1CCN(CC(=O)N2c3ccccc3Sc3ccccc32)CC1	none
CCc1ccc(-c2cc(C)no2)cc1S(=O)(=O)NCc1ccccc1OC	none
O=C(Nc1ccc(Cl)c(Cl)c1)Nc1ccccc1NS(=O)(=O)c1cccs1	CHO parental Ca 35.0
Cc1ccccc1COC(=O)c1cc([N+](=O)[O-])ccc1N1CCOCC1	none
Cc1onc(-c2c(Cl)cccc2Cl)c1C(=O)N1CCOCC1	none
O=C(Nc1cc(Cl)cc(Cl)c1)c1cccc(OC(F)F)c1	CHO-K1 Ca antag 27
Cc1ccccc1C1CCCN(C(=O)c2cc(COc3c(F)cccc3F)on2)C1 (centres undefined)	CHO parental Ca 43
COCCC(=O)N1CCC(Oc2ccc(C(=O)NCc3cccc(C)n3)cc2)CC1	none
O=C(N/N=C\c1ccc([N+](=O)[O-])s1)C1COc2ccccc2O1 (centres undefined)	CHO-K1 Ca antag 65
COCCNC(=O)CCC(=O)NNc1nc2ccccc2c2nc(-c3ccccc3)nn12	OX1R antag-1 72
Cc1nc(Nc2ccc3c(c2)OCCO3)c2oc3ccccc3c2n1	OX1R antag-1 55
Cc1ccc(C)c(-n2sc3ccc(F)cc3c2=O)c1	CHO parental Ca 45
Cc1ccsc1C(=O)NNC(=O)COc1ccccc1Cl	CHO-K1 Ca antag 31
c1ccc(CCNc2ncnc3scc(C4COc5ccccc5O4)c23)cc1 (centres undefined)	CHO parental Ca 51
O=C(Nc1nc2cc3c(cc2s1)OCCO3)c1cccs1	OX1R antag-1 66
CCCCN(c1nc2ccccc2nc1Cl)S(=O)(=O)c1ccc(C)cc1	CHO parental Ca 54
CCOC(=O)COn1c(=O)c(-c2ccccc2)[n+]([O-])c2ccccc21	none
Cc1c(C)c(C)c(S(=O)(=O)Nc2ccc3[nH]c(=O)[nH]c3c2)c(C)c1C	none
COc1ccc(NS(=O)(=O)c2ccc(S(=O)(=O)N3CCCC3)cc2)cc1	CHO parental Ca 40.2
CC(=O)c1ccc(N2CCN(CC(=O)Nc3ccc4c(c3)OCCO4)CC2)cc1	none
O=C(N/C(=C\c1ccc([N+](=O)[O-])cc1)C(=O)N1CCCCC1)c1ccccc1	OX1R antag-1 75
O=C(O)CCCCCNC(=O)CSc1nnc(-c2ccco2)n1-c1ccccc1	none
CCN(C(=O)c1ccc(C(C)(C)C)cc1)c1nnc(Cn2nnc3ccccc32)s1	CHO parental Ca 66.3, CHO-K1 Ca antag 31.3, OX1R antag-2 68.6
CN(CC(=O)Nc1ccc(F)c(F)c1F)C(=O)Cc1ccc(S(=O)(=O)N2CCOCC2)s1	none (no result: CHO parental Ca, OX1R antag-1, OX1R antag-2)
COc1ccc2c(c1)NC(c1ccc(N(C)C)cc1)c1cccn1-2 (centres undefined)	OX1R antag-1 67
O=[N+]([O-])c1ccc(S(=O)(=O)Nc2ccncc2)cc1	none
CC(Sc1nc(N)cc(=O)[nH]1)C(=O)Nc1sc2c(c1C#N)CCCC2 (centres undefined)	CHO parental Ca 34.3, CHO-K1 Ca antag 29.5
